Data published in ChEMBL document CHEMBL1135991 (J Med Chem, 2002).

Assays:
[1] = target: T1, Melanocortin receptor 5 (Homo sapiens, UniProt P33032); test: Stimulation of intracellular cAMP levels in HEK293 cells expressing human melanocortin 5 receptor
[2] = target: T2, Melanocortin receptor 4 (Homo sapiens, UniProt P32245); test: Stimulation of intracellular cAMP levels in CHO cells expressing human Melanocortin-4 receptor; format: functional, cell-based
[3] = target: T3, Melanocortin receptor 3 (Homo sapiens, UniProt P41968); test: Stimulation of intracellular cAMP levels in HEK293 cells expressing human Melanocortin-3 receptor
T3 sequence (P41968 whole entry): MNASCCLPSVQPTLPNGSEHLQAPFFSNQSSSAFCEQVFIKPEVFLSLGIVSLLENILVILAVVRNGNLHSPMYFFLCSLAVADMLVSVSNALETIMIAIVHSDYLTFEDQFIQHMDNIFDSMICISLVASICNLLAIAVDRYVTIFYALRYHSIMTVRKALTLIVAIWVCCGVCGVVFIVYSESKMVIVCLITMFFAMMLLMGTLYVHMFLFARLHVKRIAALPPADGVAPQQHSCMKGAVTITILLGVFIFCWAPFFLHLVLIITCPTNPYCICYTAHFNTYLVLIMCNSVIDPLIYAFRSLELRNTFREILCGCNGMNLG

[4] = target: T1, Melanocortin receptor 5; test: Effective concentration against human melanocortin 5 receptor (hMC5R) in HEK293 cells; format: cell-based
Procedure, shortened: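 Transfected HEK293 cells were seeded 50 000/well 48 h ahead. They were preincubated 1 min at 37 °C in EBSS with IBMX, then given varying melanotropin concentrations for 3 min at 37 °C. The reaction was stopped with ice-cold Tris/EDTA and lysates boiled 15 min. Supernatant cAMP was measured by competitive binding kit. EC50 came from a nonlinear least-squares fit; duplicate experiments, each in triplicate.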

[5] = target: T1, Melanocortin receptor 5; test: Binding affinity for human melanocortin 5 receptor (hMC5R) expressed in HEK293 cells; format: cell-based
[6] = target: T3, Melanocortin receptor 3; test: Binding affinity for human Melanocortin-3 receptor (hMC3R) expressed in HEK293 cells; format: cell-based
[7] = target: T3, Melanocortin receptor 3; test: Inhibition of human Melanocortin-3 receptor (hMC3R) expressed in HEK293 cells; format: cell-based
[8] = target: T2, Melanocortin receptor 4; test: Binding affinity for human Melanocortin-4 receptor (hMC4R)
[9] = target: T2, Melanocortin receptor 4; test: Inhibition of binding to human Melanocortin-4 receptor (hMC4R)
[10] = species on record: Homo sapiens; test: Selectivity as ratio of binding affinity for human melanocortin 1 and melanocortin 3 receptors
[11] = target: Melanocortin receptor (M1 and M4) (Homo sapiens) (UniProt P32245+Q01726); test: Selectivity as ratio of binding affinity for human melanocortin 1 and melanocortin 4 receptors; format: protein assay

T1 sequence (P33032 whole entry): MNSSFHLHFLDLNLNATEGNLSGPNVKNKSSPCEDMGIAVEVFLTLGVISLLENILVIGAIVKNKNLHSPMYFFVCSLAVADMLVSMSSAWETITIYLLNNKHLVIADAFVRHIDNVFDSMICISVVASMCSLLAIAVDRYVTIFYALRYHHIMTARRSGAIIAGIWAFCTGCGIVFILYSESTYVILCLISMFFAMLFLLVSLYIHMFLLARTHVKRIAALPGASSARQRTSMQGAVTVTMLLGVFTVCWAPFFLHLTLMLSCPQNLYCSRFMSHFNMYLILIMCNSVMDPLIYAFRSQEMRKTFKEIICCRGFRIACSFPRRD
T2 sequence (P32245 whole entry): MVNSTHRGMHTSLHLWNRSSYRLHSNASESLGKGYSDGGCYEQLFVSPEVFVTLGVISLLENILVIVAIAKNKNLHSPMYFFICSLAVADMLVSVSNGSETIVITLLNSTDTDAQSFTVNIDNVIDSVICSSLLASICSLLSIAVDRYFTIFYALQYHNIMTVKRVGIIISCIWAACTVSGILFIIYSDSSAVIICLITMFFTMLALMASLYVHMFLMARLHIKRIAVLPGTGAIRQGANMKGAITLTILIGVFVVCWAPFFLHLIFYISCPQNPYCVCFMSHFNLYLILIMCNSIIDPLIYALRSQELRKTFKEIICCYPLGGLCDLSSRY

Structure (SMILES) | ACT [1] [%] | ACT [2] [%] | ACT [3] [%] | EC50 [4] [µM] | Ki [6] [µM] | EC50 [7] [µM] | Ki [8] [µM] | EC50 [9] [µM] | further results
N=C(N)NCCC[C@H]1NC(=O)[C@H](Cc2ccccc2)NC(=O)[C@H]2CCCN2C(=O)CCC(=O)NCCCC[C@@H](C(N)=O)NC(=O)[C@H](Cc2c[nH]c3ccccc23)NC1=O | 100 | 60.5 | 21 |  |  |  |  |  | 
N=C(N)NCCC[C@H](NC(=O)[C@@H](Cc1ccccc1)NC(=O)[C@H](Cc1cnc[nH]1)NC(=O)CCC(=O)O)C(=O)N[C@@H](Cc1c[nH]c2ccccc12)C(=O)N[C@@H](CCCCN)C(N)=O |  |  |  | 1.1 | 0.14 | 0.068 | 0.63 | 3 | Ki [5]: 0.88 µM
N=C(N)NCCC[C@@H]1NC(=O)[C@@H](Cc2ccccc2)NC(=O)[C@@H]2CCCN2C(=O)CCC(=O)NCCCC[C@@H](C(N)=O)NC(=O)[C@H](Cc2c[nH]c3ccccc23)NC1=O |  |  |  |  |  |  | 0.19 | 2.3 | EC50 ([4]; hek293): 1.3 µM; Ki ([5]; hek293): 0.99 µM; Ki ([6]; hek293): 0.39 µM; EC50 ([7]; hek293): 0.79 µM
C[C@@H]1NC(=O)[C@@H](Cc2ccccc2)NC(=O)[C@H](Cc2c[nH]cn2)NC(=O)CCC(=O)NCCCC[C@H](C(N)=O)NC(=O)[C@@H](Cc2c[nH]c3ccccc23)NC1=O | 0 | 0 | 53 |  |  |  |  |  | 
C[C@@H]1NC(=O)[C@@H](Cc2ccccc2)NC(=O)[C@H](Cc2cnc[nH]2)NC(=O)CCC(=O)NCCCC[C@@H](C(N)=O)NC(=O)[C@H](Cc2c[nH]c3ccccc23)NC1=O |  |  |  | > 10 | 0.37 | 1 |  | > 1 | 
N=C(N)NCCC[C@@H]1NC(=O)[C@@H](Cc2ccccc2)NC(=O)[C@H](Cc2c[nH]cn2)NC(=O)CCCC(=O)NCCCC[C@H](C(N)=O)NC(=O)[C@@H](Cc2c[nH]c3ccccc23)NC1=O | 0 | 100 | 100 |  |  |  |  |  | 
C[C@H]1NC(=O)[C@H](Cc2c[nH]cn2)NC(=O)CCC(=O)NCCCC[C@@H](C(N)=O)NC(=O)[C@H](Cc2c[nH]c3ccccc23)NC(=O)[C@H](CCCN=C(N)N)NC1=O |  |  |  |  |  |  |  | > 10 | EC50 ([4]; hek293): > 10 µM; EC50 ([7]; hek293): > 10 µM
C[C@@H]1NC(=O)CCC(=O)NCCCC[C@H](C(N)=O)NC(=O)[C@@H](Cc2c[nH]c3ccccc23)NC(=O)[C@H](CCCN=C(N)N)NC(=O)[C@@H](Cc2ccccc2)NC1=O | 0 | 35 | 19 |  |  |  |  |  | 
N=C(N)NCCC[C@@H]1NC(=O)[C@@H](Cc2ccccc2)NC(=O)[C@H](Cc2c[nH]cn2)NC(=O)CCC(=O)NCCCC[C@H](C(N)=O)NC(=O)[C@@H](Cc2c[nH]c3ccccc23)NC1=O | 67 | 100 | 95 |  |  |  |  |  | Selectivity ratio [10]: 52.5; Selectivity ratio [11]: 700
N=C(N)NCCC[C@@H]1NC(=O)[C@@H](Cc2ccccc2)NC(=O)[C@H](Cc2c[nH]cn2)NC(=O)CCCC(=O)NCCCC[C@@H](C(N)=O)NC(=O)[C@H](Cc2c[nH]c3ccccc23)NC1=O |  |  |  | > 10 | 0.11 | 0.075 | 0.67 | 0.05 | Ki [5]: 3.1 µM
N=C(N)NCCC[C@@H]1NC(=O)[C@@H](Cc2ccccc2)NC(=O)[C@H](Cc2c[nH]cn2)NC(=O)CCC(=O)NCCCC[C@@H](C(N)=O)NC(=O)[C@H](Cc2c[nH]c3ccccc23)NC1=O |  |  |  | 0.56 | 0.077 | 0.07 | 0.0057 | 0.0016 | Ki [5]: 0.66 µM
N=C(N)NCCC[C@@H]1NC(=O)[C@@H](Cc2ccc3ccccc3c2)NC(=O)[C@H](Cc2c[nH]cn2)NC(=O)c2ccccc2C(=O)NCCCC[C@H](C(N)=O)NC(=O)[C@@H](Cc2c[nH]c3ccccc23)NC1=O | 56 | 0 | 36 |  |  |  |  |  | 
N=C(N)NCCC[C@@H]1NC(=O)[C@@H](Cc2ccc3ccccc3c2)NC(=O)[C@H](Cc2cnc[nH]2)NC(=O)CCCC(=O)NCCCC[C@@H](C(N)=O)NC(=O)[C@H](Cc2c[nH]c3ccccc23)NC1=O |  |  |  | 0.00101 | 0.0059 | > 10 | 0.22 | 1.2 | Ki [5]: 0.026 µM
N=C(N)NCCC[C@@H]1NC(=O)[C@@H](Cc2ccc3ccccc3c2)NC(=O)[C@H](Cc2c[nH]cn2)NC(=O)CCC(=O)NCCCC[C@H](C(N)=O)NC(=O)[C@@H](Cc2c[nH]c3ccccc23)NC1=O | 100 | 35 | 88 |  |  |  |  |  | 
N=C(N)NCCC[C@@H]1NC(=O)[C@@H](Cc2ccccc2)NC(=O)[C@H](Cc2cnc[nH]2)NC(=O)c2ccccc2C(=O)NCCCC[C@@H](C(N)=O)NC(=O)[C@H](Cc2c[nH]c3ccccc23)NC1=O |  |  |  | > 5 | 0.28 | 0.013 | 0.058 | 0.07 | 
N=C(N)NCCC[C@@H]1NC(=O)[C@@H](Cc2ccc3ccccc3c2)NC(=O)[C@H](Cc2cnc[nH]2)NC(=O)c2ccccc2C(=O)NCCCC[C@@H](C(N)=O)NC(=O)[C@H](Cc2c[nH]c3ccccc23)NC1=O |  |  |  | 0.64 | 0.0078 | 0.018 | 0.057 | > 10 | Ki [5]: 5.7 µM
C[C@H]1NC(=O)[C@H](Cc2c[nH]cn2)NC(=O)CCC(=O)NCCCC[C@H](C(N)=O)NC(=O)[C@@H](Cc2c[nH]c3ccccc23)NC(=O)[C@H](CCCN=C(N)N)NC1=O | 0 | 0 | 0 |  |  |  |  |  | 
C[C@@H]1NC(=O)CCC(=O)NCCCC[C@@H](C(N)=O)NC(=O)[C@H](Cc2c[nH]c3ccccc23)NC(=O)[C@H](CCCN=C(N)N)NC(=O)[C@@H](Cc2ccccc2)NC1=O |  |  |  | > 10 | 1.4 | 0.042 | 1.7 | 0.022 | 
N=C(N)NCCC[C@@H]1NC(=O)[C@@H](Cc2ccc3ccccc3c2)NC(=O)[C@H](Cc2c[nH]cn2)NC(=O)CCC(=O)NCCCC[C@@H](C(N)=O)NC(=O)[C@H](Cc2c[nH]c3ccccc23)NC1=O |  |  |  | 0.15 | 0.0121 | 0.07 | 0.087 | 0.26 | Ki [5]: 0.14 µM
N=C(N)NCCC[C@@H]1NC(=O)[C@@H](Cc2ccc3ccccc3c2)NC(=O)[C@H](Cc2c[nH]cn2)NC(=O)CCCC(=O)NCCCC[C@H](C(N)=O)NC(=O)[C@@H](Cc2c[nH]c3ccccc23)NC1=O | 81 | 22.8 | 0 |  |  |  |  |  | 
N=C(N)NCCC[C@@H]1NC(=O)[C@@H](Cc2ccccc2)NC(=O)[C@H](Cc2c[nH]cn2)NC(=O)c2ccccc2C(=O)NCCCC[C@H](C(N)=O)NC(=O)[C@@H](Cc2c[nH]c3ccccc23)NC1=O | 0 | 98 | 76 |  |  |  |  |  | 
NCCCC[C@H](NC(=O)[C@H](Cc1c[nH]c2ccccc12)NC(=O)[C@H](CCCN=C(N)N)NC(=O)[C@@H](Cc1ccccc1)NC(=O)[C@H](Cc1c[nH]cn1)NC(=O)CCC(=O)O)C(N)=O | 100 | 26.5 | 100 |  |  |  |  |  | 
